Laboratory results as given in ChEMBL document CHEMBL3286213, “Exploration of the dihydropyrimidine scaffold for the development of new potential anti-inflammatory agents blocking prostaglandin E₂ synthase-1 enzyme (mPGES-1)” (Eur J Med Chem, 2014).
pIC50: −log10 of the molar value. The source made the active and inactive calls. No cut-off for these calls is given here.

Columns and labels:
[1] = Retention time of the compound by RP-HPLC analysis; format: physicochemical
How it was run: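 RP-HPLC with eluent A 0.1% TFA in water and eluent B 0.1% TFA in CH3CN, detection at 280 nm.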

Prostaglandin E synthase = target: T1, Prostaglandin E synthase (Homo sapiens, UniProt O14684); test: Inhibition of mPGES-1 in interleukin-1 beta-stimulated human A549 cell microsomes assessed as reduction in PGE2 production using PGH2 as substrate treated for 15 mins prior to substrate addition measured after 1 min by RP-HPLC analysis
T1 sequence (O14684 whole entry): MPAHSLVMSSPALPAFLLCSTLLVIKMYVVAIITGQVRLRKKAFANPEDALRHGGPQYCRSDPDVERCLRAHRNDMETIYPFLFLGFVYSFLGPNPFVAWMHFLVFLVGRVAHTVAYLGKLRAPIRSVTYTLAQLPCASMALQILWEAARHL
How it was run: (§1)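 Diluted in 0.1 M potassium phosphate pH 7.4 with 2.5 mM GSH. Compound or vehicle 15 min at 4 °C, then PGH2 added, 1 min. Stopped with FeCl2/citric acid plus 11β-PGE2 internal standard. PGE2 by SPE and RP-HPLC. Mean ± SE.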

[2] = target: T2, Prostaglandin E synthase (Homo sapiens) (UniProt O14684); test: Inhibition of mPGES-1 in interleukin-1 beta-stimulated human A549 cell microsomes assessed as reduction in PGE2 production using PGH2 as substrate at <10 uM treated for 15 mins prior to substrate addition measured after 1 min by RP-HPLC analysis; how it was run: as §1
T2 sequence (whole entry): T1 sequence (O14684 whole entry)

[3] = target: T2, Prostaglandin E synthase (Homo sapiens); test: Inhibition of mPGES-1 in interleukin-1 beta-stimulated human A549 cell microsomes assessed as reduction in PGE2 production using PGH2 as substrate at 10 uM treated for 15 mins prior to substrate addition measured after 1 min by RP-HPLC analysis; how it was run: as §1

Row | SMILES | Retention_time [1] [min] | pIC50 (Prostaglandin E synthase) | inhibition [2] | inhibition [3] [%]
1 | CCOC(=O)C1=C(C(=O)c2ccc(OC)cc2)[C@H](c2ccc(-c3cccc(C(F)(F)F)c3)o2)NC(=O)N1C | 30.3 | 5.12 | – | –
2 | CCOC(=O)C1=C(C(=O)c2ccc(OC)cc2)C(c2cccc(OCC)c2)NC(=O)N1 (configuration not stated) | 22.9 | – | inactive | –
3 | CCOC(=O)C1=C(C(=O)c2ccc(OC)cc2)[C@H](c2cccc(-c3ccc(C#N)cc3)n2)NC(=O)N1 | 20.8 | – | inactive | –
4 | CCOC(=O)C1=C(C(=O)c2ccc(OC)cc2)C(c2cccc(C=O)c2)NC(=O)N1 (configuration not stated) | 24.7 | – | inactive | –
5 | CCOC(=O)C1=C(C)N(C)C(=O)NC1c1ccc(-c2cccc(C(F)(F)F)c2)o1 (configuration not stated) | 26.7 | – | inactive | –
6 | CCOC(=O)C1=C(C(=O)c2ccc(OC)cc2)[C@H](c2coc3c(Br)cc(Br)cc3c2=O)NC(=O)N1 | 26.4 | – | inactive | –
7 | CCOC(=O)C1=C(C(=O)c2ccc(OC)cc2)C(c2ccc(-c3cccc(C(F)(F)F)c3)o2)NC(=S)N1 (configuration not stated) | 32.3 | < 4.52 | – | 37
8 | CCOC(=O)C1=C(C(=O)c2ccc(OC)cc2)[C@H](c2ccc(-c3cccc(C(F)(F)F)c3)o2)NC(=O)N1 | 34.2 | 5.38 | – | –
